Source: PubChem BioAssay (several laboratories)
bCat KO growth – beta-catenin-lacking colon tumor cell growth suppression; viability, % at 10 µM; hit rate 1.5% among 140,000; HCT116 beta-catenin knockout viability, CellTiter-Glo, 60 h; active compounds read low;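 active = viability at or under a set limit, the compound median less 4 SD, cut at about 6% in these data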
L major viab – Leishmania major promastigote growth inhibition. Leishmania major promastigotes, resazurin fluorescence viability. inhibition, % at 10 µM. hit rate 9% among 200,000. AID 1063; in the data active = inhibition above about 50%;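 also: promastigotes grown with compound for 44 hours at 28 °C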
Autophagy HCS – alters autophagy in cells; MEF GFP-LC3 puncta imaging; test concentration mostly 10 µM; calls only at 10 µM (by protocol); hit rate 0.98% among 190,000; AID 463193;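 active = percentage of spot-positive cells more than 3 SD above its plate mean, without a fluorescence outlier flag or 80% toxicity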
PTEN del growth – PTEN-deleted cell growth suppression; HCT116 PTEN-null viability, CellTiter-Glo, 60 h; active compounds read low; viability, % at 10 µM; hit rate 1.2% among 140,000;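 active = viability at or below a set limit, 4 SD under the median of all tested compounds, cut at about 3.7% in these data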;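 also: PTEN knockout HCT116 line with beta catenin targeted HCT116 as companion control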
Dynein transport – dynein cargo transport inhibition. 3617.4 mouse cells, GR-EGFP nuclear translocation imaging; test concentration mostly 20 µM; stimulated with dexamethasone, 1 µM; active compounds read low. z-score, hits read low. hit rate 0.47% among 220,000. AID 1381;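 active = plate z-score of nuclear minus cytoplasmic receptor signal below a set negative limit, without overly bright fluorescence or cell loss, cut at about -3.5 in these data, passing the limit was not always enough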;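 also: z-score of nuclear minus cytoplasmic ring GR-EGFP intensity difference per well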
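medium = tetracycline-free induction medium containing charcoal-stripped FBS | also added = 1.0 µM final dexamethasone stimulus | schedule = 48 h induction, 1 h compound, 30 min dex at 37 °C | technique = fixed, Hoechst-stained cells imaged at 10x for EGFP | measure = GR-EGFP nuclear translocation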
Numbers stand for hits; n = inactive; x = no result given; + = active, no number. The list is not random: actives were taken first. Their share in the collection is about 9.2%.

SMILES	bCat KO growth	L major viab	Autophagy HCS	PTEN del growth	Dynein transport
CCOC(=O)Cn1c(=O)oc2cc(S(=O)(=O)N3CCC(N4CCCCC4)CC3)ccc21	n	n	n	n	n
CN(CC(O)COCc1ccccc1F)C1CCCCC1 (centres undefined)	x	x	x	x	n
Cc1ccc(-n2c(C)cc(/C=c3/sc4nc5ccccc5n4c3=O)c2C)cc1	n	n	n	n	n
C=CCN(c1ccc(Cl)cc1)S(=O)(=O)c1cccc(C(=O)O)c1	x	n	n	x	n
O=[N+]([O-])c1ccccc1S(=O)(=O)Oc1ccccc1/C=N/n1cnnc1	n	72.2	n	n	n
CN(CC(=O)Nc1ccccc1Cl)CC(=O)Nc1c(F)cccc1F	x	n	n	x	n
Cc1ccccc1NS(=O)(=O)c1ccc(OCC(=O)NCc2cccnc2)cc1	n	n	+	n	n
O=C(c1nn2c(C(F)(F)F)cc(-c3cccs3)nc2c1Cl)N1CCCc2ccccc21	n	n	n	n	n
N=C1C(c2nc3ccccc3c(=O)[nH]2)=C(O)CN1CCO	n	n	n	n	n
Cc1ccc(NC(=O)COc2ccccc2C(=O)Nc2ccccc2)cc1Cl	n	n	n	n	n
O=C(c1ccccc1)N1CC(COc2ccccc2)OC(c2cccnc2)O1 (centres undefined)	n	54.0	n	n	n
CCOc1ccccc1N1CCN(S(=O)(=O)c2ccc3c4c(cccc24)C(=O)N3)CC1	n	74.1	n	n	n
N=c1n(CCN2CCCC2)c2ccccc2n1CC(O)c1ccc(Cl)c(Cl)c1 (centres undefined)	x	100.3	+	x	n
Cc1[nH]c2ccccc2c1C(c1ccncc1)N1CCN(c2ccccc2F)CC1 (centres undefined)	n	51.4	n	n	n
Cc1c(N)cc(C(=O)N2CCOCC2)cc1[N+](=O)[O-]	n	n	n	n	n
C=CCc1cc(Cl)ccc1OCCN1CC(C)OC(C)C1 (centres undefined)	x	82.9	n	x	n
O=C(CN1CCC(C(=O)c2ccc(F)cc2)CC1)Nc1ccc(F)cc1	n	n	n	n	n
Cc1ccc(C(=O)C2CCN(CC(=O)N3CCN(c4ccc(F)cc4)CC3)CC2)cc1	x	89	n	x	n
CCCN(C(=O)CSc1cc(-c2ccccc2)c2ccc(OC)cc2n1)C1CCS(=O)(=O)C1 (centres undefined)	n	n	n	n	n
COc1ccc(-c2nc3c4ccccc4ccn3c2CN2CCCCC2)cc1	x	100	n	x	n
Cc1cc(C)cc(OCc2nc3ncc(Br)cc3[nH]2)c1	x	n	+	x	n
Cc1oc(C(C)(C)C)cc1C(=O)Nc1ccc(N2CCOCC2)cc1	x	x	x	x	n
CCOc1ccccc1NC(=O)/C(C#N)=C/c1c(C)nn(-c2ccc(F)cc2)c1Cl	n	73	n	n	n
Cc1nn(C)c(C)c1N1C(=O)c2cccc3c(Br)ccc(c23)C1=O	n	n	n	n	n
CC(Nc1nc(-c2ccccc2)nc2ccccc12)c1ccccc1 (centres undefined)	x	97.6	n	x	n
SMILES	bCat KO growth	L major viab	Autophagy HCS	PTEN del growth	Dynein transport
CCCC[n+]1ccn(C2=C([O-])c3ccccc3C(=O)/C2=N\S(=O)(=O)c2ccc(Br)cc2)c1	n	n	n	n	n
S=C(NCc1ccccc1)N1CCn2cccc2C1c1ccncc1 (centres undefined)	x	n	n	x	n
COCCn1cnc2c1c(=O)n(CC(=O)OCC(=O)NCCCc1ccccc1)c(=O)n2Cc1ccccc1	n	50.9	n	n	n
Cc1ccc(CNC(=O)C2CCCN(S(=O)(=O)c3c(C)noc3C)C2)cc1 (centres undefined)	n	n	n	n	n
CC(C)c1cccc(C(C)C)c1NC(=O)c1ccc(OCC(=O)NCc2ccccc2)cc1	n	n	n	n	n
O=C(COc1ccccc1)N1CCN(S(=O)(=O)c2cccc([N+](=O)[O-])c2)CC1	x	n	n	x	n
C(=N\Nc1nc2ccccc2[nH]1)/c1ccccc1	x	n	n	x	n
COc1ccc(CC2(CO)CCN(Cc3cccc(OC)c3OC)CC2)cc1	x	n	n	x	n
CCOc1ccc2c(c1)C(=NNC(=O)c1ccncc1)c1cc(OCC)ccc1-2	3.7	100	n	2.4	n
O=C(Cn1nnc(-c2cc(C(F)(F)F)cc(C(F)(F)F)c2)n1)NNC(=S)Nc1ccc(Cl)cc1	x	x	x	x	n
COCCN1CCCC(CNCc2cn(C)nc2-c2ccc(Oc3ccccc3)cc2)C1 (centres undefined)	x	95	n	x	n
CCCCCNC(=O)C1CCC(Cn2c(=S)[nH]c3ccccc3c2=O)CC1 (centres undefined)	x	n	n	x	n
N#CC1=C(N)SC(N)=C(C#N)C1c1cccc(O)c1	n	n	n	n	n
Cc1ccc(Oc2ncc(CN3CC(C)OC(C)C3)s2)cc1 (centres undefined)	n	52.2	n	n	n
N#CC1=C(N)OC2=C(C(=O)CCC2)[C@]12C(=O)N(CC(N)=O)c1ccccc12	n	n	n	n	n
O=C(NNC(=S)Nc1ccc(Cl)c(Cl)c1)c1ccccn1	x	96	n	x	n
N#CCC(CNc1ncc(C(F)(F)F)cc1Cl)OC(=O)c1cccc(C(F)(F)F)c1 (centres undefined)	n	n	n	n	n
COc1ccc(C(=O)NC2CCN(C(=O)Nc3ccccc3Cl)CC2)cc1	x	n	n	x	n
CN1CCN(CCCNC(=O)c2cc3c(=O)n(C)c4ccccc4c3s2)CC1	n	97.8	n	n	n
CN(C)CCCN(C(=O)/C=C/c1cccs1)c1nc2c(F)cccc2s1	x	97	n	x	n
CC(=O)Nc1ccc(C(=O)OCC(=O)N(Cc2ccccc2)C(C)(C)C)cc1	n	66.5	n	n	n
Cc1cc(NCCCn2ccnc2)n2nc(C)c(-c3ccc(Cl)cc3)c2n1	5.5	98.1	n	n	n
CCn1c2ccccc2c2cc(/C=N/NC(=O)c3cc(O)cc(O)c3)ccc21	x	n	n	x	n
CCC(=O)N1c2ccc(S(=O)(=O)CCC(=O)N3CCn4c3nc3ccccc34)cc2CC1C (centres undefined)	n	79	n	n	n
COc1ccc(C(=O)/C=C/c2ccc(OC(=O)c3cc(OC)c(OC)c(OC)c3)cc2)cc1	n	65	n	n	n
SMILES	bCat KO growth	L major viab	Autophagy HCS	PTEN del growth	Dynein transport
O=C(NCc1ccccn1)C(=O)Nc1nc(C23CC4CC(CC(C4)C2)C3)cs1	x	68	n	x	n
CNS(=O)(=O)c1cccc(C(=O)OCC(=O)N(Cc2ccccc2)C(C)(C)C)c1	x	n	n	x	n
O=[N+]([O-])c1ccc(Nc2nc(NC3CCCCC3)nc(N3CCCC3)n2)cc1	x	98	n	x	n
CCOc1nc(-c2ccccc2O)nc2ccccc12	n	n	n	n	n
Oc1ccccc1-n1nc2ccc3nonc3c2n1	x	x	x	x	n
CCn1c(P(C)(=O)O)nc2cc(NC(=O)c3ccccc3Cl)ccc21	x	n	n	x	n
Cc1ccc(-n2nnnc2SCC(=O)Nc2cccc(NC(=O)c3ccco3)c2)cc1C	n	66	n	n	n
O=C(Nc1nc(-c2ccccn2)cs1)c1ccco1	x	100	n	x	n
COc1ccc2c(c1)c(C(=O)CN1CCc3ccccc3C1)c(C)n2C	x	x	x	x	n
O=C(O)CCCN=CC1=C(O)C(C(=O)c2ccccc2)CCC1=O (centres undefined)	n	n	n	n	n
Cc1ccc(CN2CCSc3ccc(C(=O)NC4CCN(Cc5ccccc5)CC4)cc32)cc1	x	89.8	n	x	n
